Compounds with a hit are over-represented: about 4.3% of the library has one in this group of screens.
ALR inh – inhibitors of human ALR sulfhydryl oxidase, primary screen, biochemical, H2O2 detection, HRP-luminol luminescence, single point; FAD-linked sulfhydryl oxidase ALR (Homo sapiens), P55789; purified ALR, DTT oxidation; inhibition, % (concentration not given with the values); 290,000 compounds, 3.8% hits; AID 485317, 2010;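 active = mean replicate inhibition above about 79%, with every replicate also reaching it, limit read from the data; inconclusive = only one of the two criteria met; inactive = mean below limit and not every replicate reaching it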
Target sequence (P55789 whole entry, looked up): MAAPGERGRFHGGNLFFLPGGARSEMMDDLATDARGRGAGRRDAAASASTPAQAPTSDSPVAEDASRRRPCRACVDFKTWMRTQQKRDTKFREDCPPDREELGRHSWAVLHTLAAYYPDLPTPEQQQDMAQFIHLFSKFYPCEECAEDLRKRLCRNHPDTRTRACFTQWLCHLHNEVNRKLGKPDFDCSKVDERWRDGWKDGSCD
Dyrk1A ADPGlo – rat Dyrk1A kinase inhibitors, primary screen, biochemical, single point, plate reader; Dual specificity tyrosine-phosphorylation-regulated kinase 1A (Rattus norvegicus), Q63470; ADP-Glo luminescence, NFATc1 peptide; inhibition, % at 12.5 µM; 310,000 compounds, 0.43% hits; AID 504441, 2011; in the data active = inhibition above about 50%
CAL PDZ FP-1 – untagged CAL PDZ binding inhibitors, primary screen, biochemical, fluorescence polarization, HTS | Golgi-associated PDZ and coiled-coil motif-containing protein (Homo sapiens), Q9HD26 | inhibition, % at 24.9 µM | 300,000 compounds, 0.92% hits | AID 602252, 2012 | purified CAL PDZ, TMR-peptide fluorescence polarization, 1 h;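 active = mean inhibition of at least 30% with at least half of replicates also reaching 30%; inconclusive = no clear call, values can overlap the other calls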
CAL PDZ FP-2 – CAL PDZ peptide-binding inhibitors, primary screen, biochemical, fluorescence polarization, Cer-tagged CAL PDZ, HTS. Golgi-associated PDZ and coiled-coil motif-containing protein (Homo sapiens), Q9HD26. purified CAL PDZ, TMR-peptide fluorescence polarization, 1 h. inhibition, % at 20 µM. 330,000 compounds, 0.02% hits. AID 504414, 2011;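 active = highest replicate inhibition of at least 40%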
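System: purified tagged CAL PDZ domain construct (CerCALP). Schedule: 1 h incubation at room temperature before polarization reading. Medium: 25 mM sodium phosphate pH 7.4, 150 mM NaCl, TCEP, IgG, Thesit. Read-out: percent inhibition from loss of millipolarization. Measured by: FP readout, S and P plane fluorescence. Probe or stimulus: fluorescent TMR peptide probe.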
Rtt109 Vps75 – inhibitors of C. albicans Rtt109/Vps75 HAT, primary screen, biochemical, ThioGlo CoA-SH fluorescence, plate reader; inhibition, % at 34.9 µM; Histone acetyltransferase RTT109 (Candida albicans (strain SC5314 / ATCC MYA-2876)), …; AID 540336, 2011; purified Rtt109/Vps75, 4 h; 330,000 compounds, 0.16% hits;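 active = inhibition of at least 50% in every replicate; inconclusive = best replicate reaches 50% inhibition but some replicates fall short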
Target sequence (Q5AAJ8 whole entry, looked up): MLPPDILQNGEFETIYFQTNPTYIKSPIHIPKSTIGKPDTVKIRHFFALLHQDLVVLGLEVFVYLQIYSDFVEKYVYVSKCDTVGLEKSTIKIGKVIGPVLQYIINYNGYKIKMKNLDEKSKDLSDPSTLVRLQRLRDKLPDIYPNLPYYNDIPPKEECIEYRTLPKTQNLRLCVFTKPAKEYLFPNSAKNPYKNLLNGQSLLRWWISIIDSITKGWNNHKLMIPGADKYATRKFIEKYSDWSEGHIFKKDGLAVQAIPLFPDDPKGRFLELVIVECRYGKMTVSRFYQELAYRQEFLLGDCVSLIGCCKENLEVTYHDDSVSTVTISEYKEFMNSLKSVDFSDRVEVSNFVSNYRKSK
Each line names hits and unclear results; the compound was inactive in the other large screens.

O=C(O)c1ccc(-c2nc(-c3ccccc3)cs2)cc1	ALR inh 95
CC(C)c1ccc(NC2CCCN(C(=O)c3ccc4nccnc4c3)C2)cc1 (stereo not drawn)	none
COc1ccc(-c2cn[nH]c2-c2ccc(OC)cc2O)cc1	ALR inh 97
CCOC(=O)C1(C)NC(c2ccco2)C2C(=O)N(C)C(=O)C21 (stereo not drawn)	none (no result: ALR inh)
N#Cc1ccc(CN(c2ccncc2)S(=O)(=O)c2ccccc2)cc1	none
Cc1ccc(S(=O)(=O)N2CCCCC2)cc1NS(=O)(=O)c1ccc(Cl)c(C(=O)O)c1	none (no result: ALR inh)
O=C(O)c1cc(O)c2c(c1)[C@@H]([C@H]1c3cc(C(=O)O)cc(O)c3C(=O)c3c(O[C@@H]4O[C@H](CO)[C@@H](O)[C@H](O)[C@H]4O)cccc31)c1cccc(OC3O[C@H](CO)[C@@H](O)[C@H](O)[C@H]3O)c1C2=O (stereo partly drawn)	CAL PDZ FP-1 37
Nc1c(O)ccc2c1C(=O)c1ccccc1C2=O	ALR inh 98.7 (no result: Dyrk1A ADPGlo, CAL PDZ FP-1, CAL PDZ FP-2, Rtt109 Vps75)
CC(=O)c1cc(NC(=O)c2cccc(C(F)(F)F)c2)c(=O)oc1/C=C/N(C)C	none
Cc1nnsc1SCCNC(=O)Nc1ccc(Cl)cc1	none (no result: CAL PDZ FP-1)
Cc1ccc2c(c1)c1nnc(SCC(=O)Nc3cccc(Cl)c3C)nc1n2CC(=O)O	none
O=C(NNC(=O)c1cccs1)c1ccc(Cl)c(S(=O)(=O)N2CCCC2)c1	none
c1coc(-c2nc3ccccc3nc2-c2ccco2)c1	none
COc1ccc(C(=O)N/N=C(\C)c2ccc(NC(=O)Cc3ccccc3)cc2)c(OC)c1	none
O=S(=O)(Nc1nc2ccccc2nc1N1CCN(c2ccccc2F)CC1)c1ccc(Cl)cc1	none (no result: Rtt109 Vps75)
Cc1ccc(-c2nc(CS(=O)CC(=O)NCCC(C)C)c(C)o2)cc1 (stereo not drawn)	ALR inh 98 (no result: CAL PDZ FP-1)
O=C(CSc1ccc(Cl)cc1)Nc1ccc(NC(=O)c2ccco2)cc1	ALR inh 100
CCC/C(=N/NC(=O)c1ccccc1Cl)c1ccccc1	none (no result: CAL PDZ FP-1)
O=C(CSc1nc(O)cc(=O)[nH]1)N1c2ccccc2Sc2ccccc21	ALR inh 99
CC(C)Oc1ccc(C2CC(=O)N(c3cccc(/C=C/C(=O)O)c3)C2=O)cc1 (stereo not drawn)	none
CCN(C(=O)CCc1ccccc1)C1CCCCC1	CAL PDZ FP-1 64
COc1ccccc1NS(=O)(=O)c1cccc(C(=O)NN=C2CCCC2)c1	none (no result: CAL PDZ FP-1)
COc1cc(/C=C(\C#N)C(=O)c2c(C)[nH]c3ccccc23)cc(OC)c1OC	ALR inh 96
Cc1cc(OC(C)C(=O)NNC(=O)Nc2ccc(F)cc2F)cc(C)c1Cl (stereo not drawn)	none
Cc1ccc(C(=O)CSC2=NC(N)=C(C#N)C3(CCCCC3)C2C(N)=O)cc1 (stereo not drawn)	ALR inh 97.1, Rtt109 Vps75 inconclusive
COc1ccc(NC2CCCN(C(=O)CCc3scnc3C)C2)cc1 (stereo not drawn)	ALR inh 99
CN(CCCC1CCCC1)C(=O)CC1C(=O)NCCN1Cc1ccc(F)cc1 (stereo not drawn)	CAL PDZ FP-1 40.8
O=C(Nc1ccc(Cl)cc1C(=O)N1CCCC1)c1cccc([N+](=O)[O-])c1	none (no result: ALR inh, Rtt109 Vps75)
Cc1cccc(NC(=O)CSc2nc3nc(C)cc(C)c3c(=O)[nH]2)c1	none
COc1ccc(-c2[nH]ncc2CN2CCC(OCc3cccnc3)CC2)c(F)c1	none
CCCc1cc(=O)n2[nH]c(C)c(-c3ccccc3)c2n1	none
COc1ccc(/C=N/NC(=O)c2cc[n+]([O-])cc2)cc1	none (no result: ALR inh, CAL PDZ FP-1)
O=C(Cc1ccccc1)NNc1ccc2ccccc2c1	none (no result: CAL PDZ FP-1)
CC(C)C[C@H](NC(=O)c1nc[nH]c1C(=O)N1CCN(c2ccccc2)CC1)C(=O)OCc1ccccc1	none
O=C(NCCN1CCN(c2ccccc2)CC1)C1(S(=O)(=O)c2ccc(Cl)cc2)CC1	ALR inh 99 (no result: CAL PDZ FP-1)
CCCOc1ccc(C(=O)C(CN2CCCC2)c2ccccc2)cc1 (stereo not drawn)	ALR inh 96
Cc1cccc(NC(=O)CSCC(=O)OCc2ccccn2)c1	ALR inh 99
Cc1nc(N)sc1C(=O)N/N=C/c1c[nH]c2ccccc12	ALR inh 91
Cc1ccc(NC2CCCN(C(=O)C3CCCC3)C2)cc1C (stereo not drawn)	ALR inh 99
CSC(=Nc1ccc(Cl)cc1)N[n+]1ccccc1	none
CC(/C=N/NC(=O)Cn1cnc2c1c(=O)n(C)c(=O)n2C)=C\c1ccccc1	none
O=C(Nc1nnc(SCC(=O)N2CCCCC2)s1)c1c(F)cccc1F	none
COc1ccccc1CNC(=O)CSc1ccc(-c2ccncc2)nn1	none
Cc1cc(-c2n[nH]c(=S)n2/N=C/c2ccccc2[N+](=O)[O-])n[nH]1	ALR inh 94.9
O=C(OCC(=O)N1CCOCC1)c1ccc[nH]c1=O	CAL PDZ FP-2 124.8
Cc1ccc2c(c1)Oc1ccc(NC(=O)CCl)cc1C(=O)N2	ALR inh 93
Cc1ccn2c(Nc3ccc4c(c3)OCO4)c(-c3ccccn3)nc2c1	none
Cc1cccc(NC(=O)CCNC(=O)c2ccc(Br)cc2)c1	CAL PDZ FP-1 47.2 (no result: ALR inh)
O=C(Nc1ccc(F)cc1)c1ccc(C(=O)N2CCOCC2)cc1	ALR inh 99
COc1cc(CN(CCN(C)C)Cc2ccccc2)ccc1OCc1ccccc1	none (no result: CAL PDZ FP-1)
COc1ccc(OC)c(S(=O)(=O)N2CCCC2C(=O)NC(C)c2ccccc2)c1 (stereo not drawn)	none
O=C(CCn1c(=O)oc2ccccc21)n1c(=O)oc2ccccc21	ALR inh 96.2
O=C(CCN1CCN(c2ccccc2)CC1)N/N=C/c1ccccc1O	ALR inh 84
O=C(O)COc1ccc(/C=N/NC(=O)Cc2ccc(Cl)cc2)cc1	none
OC(c1ccccc1)C(NCCNCc1ccccc1)c1ccccc1 (stereo not drawn)	CAL PDZ FP-1 164.9 (no result: ALR inh)
Clc1ccc(-c2nc3cnccn3c2NC2CCCC2)cc1	ALR inh 99
CCN(CC)c1ccc(CNc2ccc3c(c2)ncn3CC)cc1	ALR inh 98 (no result: Dyrk1A ADPGlo, CAL PDZ FP-1, CAL PDZ FP-2, Rtt109 Vps75)
Cc1cc(C)n2nc(C(=O)N3CCN(c4ccc([N+](=O)[O-])cc4)CC3)nc2n1	ALR inh 97
O=C1CCCc2c1oc1c2CCCC1	none (no result: ALR inh, Dyrk1A ADPGlo)
CCN(CC)CCNC(=O)C(=O)Nc1ccc(C(=O)OC)cc1	CAL PDZ FP-1 active (no result: ALR inh)
O=C(Nc1ccc(Nc2ccccc2)cc1)c1ccccc1	ALR inh 90 (no result: Dyrk1A ADPGlo, CAL PDZ FP-1, CAL PDZ FP-2, Rtt109 Vps75)
FC(F)(F)C1=CC(c2ccc(Br)cc2)=NCCN1	ALR inh 100.0
COc1ccc([N+](=O)[O-])cc1NC(=O)Cn1ccc(C(F)(F)F)n1	none (no result: ALR inh, Dyrk1A ADPGlo)
Cc1noc(NS(=O)(=O)c2ccc(NC(=O)CCN3C(=O)c4ccccc4C3=O)cc2)c1C	ALR inh 94
O=C(Nc1ccccc1)N(Cc1ccccc1)C1=NCCS1	ALR inh 99 (no result: CAL PDZ FP-1)
